The full list was thinned out, with hits kept by preference.
Jurkat NFkB inh: lowers PMA/ionomycin-induced NF-kB signal in Jurkat cells. inhibition, % at 4 µM. AID 435003. PMA/ionomycin-induced NF-kB luciferase reporter, luminescence. 330,000 compounds, 0.53% hits; in the data active = inhibition above about 50%
UPR CHOP act: activators of apoptotic arm of unfolded protein response (CHOP) | 330,000 compounds, 0.34% hits | activation, % at 10 µM | CHO-CHOP luciferase reporter, UPR activation, luminescence; percent of tunicamycin response over DMSO baseline;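 active = at 10 µM dose, activation of 40% or more, normalized to positive control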;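 also: 100% = tunicamycin at 10 µg/mL and 0% = DMSO alone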
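System: CHO CHOP reporter cells. Amount: 500 cells per well. Buffer or medium: F12 medium, 10% FBS. Compound dosing: one dose, 10 µM in 0.5% DMSO. Incubation: 6 h compound exposure at 37 °C after overnight seeding. Technique: Steady-Glo luciferase luminescence. Benchmarks: tunicamycin and DMSO controls.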
XBP1 UPR activ: activators of adaptive arm of unfolded protein response (XBP1). CHO-XBP1 luciferase reporter, IRE1-XBP1 UPR activation, luminescence; percent of tunicamycin response, DMSO as zero. activation, % at 20 µM. 330,000 compounds, 0.33% hits. AID 463104;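 active = versus positive control, 20 µM dose yields 30% or more activation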;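 also: 100% = tunicamycin at 10 µg/mL and 0% = DMSO only wells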
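Material: IRE1-XBP1 luciferase reporter CHO line / Quantity: one thousand reporter cells per well / Buffer or medium: F12 with 10% serum / Compound: 20 µM single concentration, DMSO 1% / Times: 6 h treatment, 37 °C / Detection: Steady-Glo luciferase glow luminescence, 10 min after reagent addition / Benchmarks: tunicamycin high, DMSO low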
CHOP inh: blocks CHOP induction under ER stress; CHO-K1 CHOP-promoter luciferase, tunicamycin-induced, 15-18 h; inhibition, % at 10 µM; 220,000 compounds, 3.8% hits; AID 2732;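 active = compounds that reduced the stress-induced luciferase reporter signal by more than about 70% of percent inhibition, limit read from the data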;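 also: 0% = tunicamycin plus vehicle and 100% = wells without tunicamycin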
697 NFkB inh: lowers PMA/ionomycin-induced NF-kB signal in 697 B cells; 697 B-cell NF-kB luciferase reporter, 16 h; inhibition, % at 4 µM; 330,000 compounds, 0.33% hits; AID 435022; in the data active = inhibition above about 35%
* hit, by the source's call; nt = no result shown; ! = not confirmed by another sample.

SMILES | Jurkat NFkB inh | UPR CHOP act | XBP1 UPR activ | CHOP inh | 697 NFkB inh
COC(=O)C1=C(C)N=C2SC(C#N)=C(N)N2C1c1ccc(OCc2ccccc2)cc1 (stereo not given) | -31 | 1 | 3 | 88* | -23
COc1cc(OC)cc(-c2cc3nc(C)c(CCC(=O)O)c(C)n3n2)c1 | nt | nt | nt | 95* | nt
O=C(CCCN1C(=O)/C(=C/c2cccc(Br)c2)SC1=S)Nc1ccccn1 | -4 | -1 | -1 | 5 | 2
COc1ccc(NS(=O)(=O)c2ccc(C)c(NC(=O)CNC(=O)c3ccco3)c2)cc1 | 15 | 1 | -4 | nt | 8
CC(C)CCc1noc(CN(C)CCC2CCOCC2)n1 | -3 | 0 | -1 | 19 | 17
Cn1c(C(=O)N2CCN(c3cccc(C(F)(F)F)c3)CC2)cc2sccc21 | 7 | 0 | -1 | 72* | 10
O=C(c1cc(-c2ccc(Cl)c(Cl)c2)on1)N1CCCCCC1 | -108 | 6 | 1 | nt | -115
Cc1ccc(C(=O)Nc2cc(C(C)C)c(O)c(C(C)C)c2)cc1 | -2 | 3 | -3 | 74* | 34
CCOc1ccccc1NC(=O)C(NC(=O)C1CCC(C)CC1)C(C)C (stereo not given) | -2 | -1 | -1 | 73* | -6
O=C(Nc1ccc(N2CCOCC2)cc1)Nc1ccc(Cl)c(Cl)c1 | -66 | 4 | 3 | 79* | -84
COc1ccc(S(=O)(=O)Nc2ccc3ccccc3c2)cc1C | -9 | 0 | 0 | 89* | -12
COc1ccc(-c2noc(CN(C(=O)c3c(-c4ccccc4Cl)noc3C)C(C)C)n2)cc1 | -22 | -4 | -4 | 72* | 8
C=CCN(c1ccccc1OC)S(=O)(=O)c1cccc(C(=O)Nc2nnc(C3CC3)s2)c1 | 10 | 1 | -1 | nt | 3
Clc1ccc(CN2CCCCCC2)cc1 | -1 | 1 | -5 | nt | 2
Cc1ccc2c(c1)NC(=O)C(CC(=O)NCCCN1CCN(c3cc(Cl)ccc3C)CC1)O2 (stereo not given) | 3 | 1 | -3 | 79* | 3
Cc1ccn2c(C(=O)CSc3ccccc3Cl)c(C)nc2c1 | -9 | 4 | 4 | 73* | -47
CCCN(CCC)S(=O)(=O)c1ccc(C(=O)Nc2nnc(-c3cc(OC)cc(OC)c3)o2)cc1 | 9 | 11 | 5 | 85* | -8
CCSC(N)=Nc1ccc(C(F)(F)F)cc1 | nt | nt | nt | -12 | nt
CS(=O)(=O)N(CC(=O)NC1CCCC1)C1CCCCC1 | 5 | -1 | -1 | 40 | 4
CCCCCn1c(CCC(=O)Oc2ccccc2OC)nc2c1c(=O)[nH]c(=O)n2CCCC | 9 | 2 | -3 | 71* | -8
Cc1nc2ncnn2c(N2CCN(c3cccc(C(F)(F)F)c3)CC2)c1C | 19 | 6 | 1 | 73* | -58
Cn1c2ccccc2c2cnn(CC(=O)Nc3ccc(F)cc3F)c(=O)c21 | -10 | 1 | -3 | 88* | -1
Cc1ccc(C)c(/C=C/C(=O)c2ccccc(=O)c2O)c1 | nt | nt | nt | 93* | nt
Cc1ccc2c(c1)NC(=O)C(CC(=O)NCCCN1CCCCC1)O2 (stereo not given) | -8 | -1 | -1 | 14 | 12
CCCOc1cccc(-c2cc(C(=O)N/N=C/c3ccccn3)c3ccccc3n2)c1 | 22 | 296* | -2 | nt | -21
SMILES | Jurkat NFkB inh | UPR CHOP act | XBP1 UPR activ | CHOP inh | 697 NFkB inh
COc1ccc2c(c1OC)C(=O)N1c3ccccc3C(=O)N(c3ccc(F)cc3)C21 (stereo not given) | 40 | -1 | -1 | -23 | 13
CCOc1ccc(C(=O)Nc2cc(-c3nc4ccccc4[nH]3)ccc2C)cc1[N+](=O)[O-] | -10 | 2 | 7 | 10 | 5
COc1cccc(N2CCN(C(=S)Nc3ccccc3)CC2)c1 | -10 | 3 | -1 | nt | -18
O=C(CCN1C(=O)/C(=C/c2ccc(Cl)cc2)SC1=S)Nc1cccnc1 | -19 | 0 | -1 | nt | -5
COc1ccc(-c2csc(N(Cc3ccccc3)C(=O)COc3ccc(Cl)cc3)n2)cc1 | -15 | 1 | 1 | 91* | -7
CCCOn1c(OCC(C)C)nc2ccccc2c1=O | 5 | 0 | 3 | 73* | -9
Cc1ccc(N(CC(=O)N/N=C/c2cc(C)n(-c3ccccc3)c2C)S(C)(=O)=O)c(C)c1 | 12 | -1 | 4 | 73* | 9
CC1(C)Cc2c(sc3c2c(=N)n(Cc2ccco2)c(=O)n3Cc2ccccc2)CO1 | 6 | -4 | 2 | 70* | 11
CC(C)(C)C1CCC(=NOC(=O)c2ccc(F)cc2)CC1 (stereo not given) | 11 | 0 | -2 | 82* | 24
O=C(Nc1ccc(F)cc1)Nc1ccc2c(c1)CCC2 | -108 | 7 | 1 | nt | -43
Cc1noc(C)c1COc1ccc(C(=O)NNC(=O)c2ccccc2O)cc1 | -6 | 3 | -2 | nt | -4
CC(=O)N1CCN(c2ccc(NC(=O)c3ccc([N+](=O)[O-])o3)cc2Cl)CC1 | 31 | 73* | -3 | nt | 1
O=C(c1ccccc1F)N1CCN(c2cccc(C(F)(F)F)c2)CC1 | -9 | 0 | -1 | 74* | -18
COc1ccc(CCC(C)Nc2ccc(F)c(F)c2)cc1 (stereo not given) | -31 | 0 | -2 | 59 | -12
CC(C)[C@@H]1CC[C@@H](C)C[C@H]1OC(=O)C[n+]1cc(-c2ccc(Cl)cc2)n2c1CCCCC2 | 21 | -1 | 5 | 10 | -14
O=C(Cc1ccccc1)Nc1nccs1 | -8 | -1 | 0 | nt | 6
N/C(CC(=O)NC1CCCCC1)=N\OCC(=O)Nc1ccc(Cl)c(Cl)c1 | -3 | -2 | -3 | 10 | -3
Cc1[nH]n(-c2ccc(Cl)cc2)c(=O)c1N=Nc1cccnc1 | -51 | 3 | 1 | 90* | -27
Cc1ccc(C(=O)/C=C/NNC(=O)c2ccccc2O)cc1 | -19 | 0 | -2 | nt | -16
C=CCn1c(SCC(=O)Nc2ccc(O)cc2)nc2sc(CC)cc2c1=O | 8 | 3 | 8 | nt | -6
CCC(=O)OCCNc1cc(Sc2nccn2C)c2nonc2c1[N+](=O)[O-] | nt | nt | nt | 109* | nt
COc1ccc(Nc2nc(N)c(C(=O)c3ccc(F)cc3)s2)cc1 | 23 | 1 | 11 | nt | -21
CCn1nc(C(=O)O)c(=O)c2cc3c(cc21)OCO3 | -2 | -1 | -5 | 96*! | 5
Cc1[nH]c2ccccc2c1-c1nc(-c2ccc(Cl)cc2)nnc1-c1ccccc1 | -8 | 8 | 23 | 76* | -24
CC1CCN(c2ncnc3c2cnn3Cc2ccc(Cl)cc2)CC1 | -2 | 1 | 0 | 73* | 3
CCc1ccc(NS(=O)(=O)c2ccc(OC)c(C)c2)cc1 | 4 | -1 | 0 | 85* | 15
O=C(CN1CCCCC1)Nc1ccc(NC(=O)c2ccc(Cl)cc2)cc1Cl | -1 | 2 | 18 | 85* | -17
CN1CCN(Cc2cn(C)nc2-c2ccccc2F)CC1c1ccccc1 (stereo not given) | -2 | -2 | -2 | 2 | 21
